{"source": "ChEMBL document CHEMBL6096655", "about": "“Discovery of a novel, selective CK2 inhibitor class with an unusual basic scaffold” (Eur J Med Chem, 2025)", "key": {"[1]": {"target": "Hepatocyte growth factor receptor (Homo sapiens) (UniProt P08581)", "assay": "Inhibition of human MET at 2 uM by Eurofins kinase assay relative to control"}, "[2]": {"target": "Signal transducer and activator of transcription 3 (Homo sapiens) (UniProt P40763)", "sequence (P40763 whole entry)": "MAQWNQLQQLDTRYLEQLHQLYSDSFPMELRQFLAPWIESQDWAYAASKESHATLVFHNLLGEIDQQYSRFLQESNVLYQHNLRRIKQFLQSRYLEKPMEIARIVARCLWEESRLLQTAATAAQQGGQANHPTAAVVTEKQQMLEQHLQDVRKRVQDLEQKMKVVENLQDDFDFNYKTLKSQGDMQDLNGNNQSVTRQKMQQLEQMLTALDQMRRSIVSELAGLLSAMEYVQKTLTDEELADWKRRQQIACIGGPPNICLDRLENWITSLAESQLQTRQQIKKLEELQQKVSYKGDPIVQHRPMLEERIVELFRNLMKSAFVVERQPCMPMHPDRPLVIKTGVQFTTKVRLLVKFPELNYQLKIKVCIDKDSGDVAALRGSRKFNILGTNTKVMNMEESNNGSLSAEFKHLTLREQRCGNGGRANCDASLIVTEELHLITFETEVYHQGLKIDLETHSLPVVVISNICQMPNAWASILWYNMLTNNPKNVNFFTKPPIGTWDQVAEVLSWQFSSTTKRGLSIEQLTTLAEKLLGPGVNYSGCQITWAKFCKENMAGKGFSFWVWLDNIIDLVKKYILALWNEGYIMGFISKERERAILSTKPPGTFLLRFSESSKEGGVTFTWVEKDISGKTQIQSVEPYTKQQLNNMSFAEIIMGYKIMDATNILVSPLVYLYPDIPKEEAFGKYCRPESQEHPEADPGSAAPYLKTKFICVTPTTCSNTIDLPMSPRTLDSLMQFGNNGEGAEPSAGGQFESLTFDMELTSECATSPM", "assay": "Inhibition of STAT3 phosphorylation in human 786-O cells at 6 uM measured after 48 hrs by immunoblot analysis relative to control"}, "[3]": {"target": "Serine/threonine-protein kinase haspin (Homo sapiens) (UniProt Q8TF76)", "assay": "Inhibition of human recombinant GSG2 at 2 uM by Eurofins kinase assay relative to control"}, "[4]": {"target": "Eukaryotic translation initiation factor 2 subunit 2 (Homo sapiens) (UniProt P20042)", "sequence (P20042 whole entry)": "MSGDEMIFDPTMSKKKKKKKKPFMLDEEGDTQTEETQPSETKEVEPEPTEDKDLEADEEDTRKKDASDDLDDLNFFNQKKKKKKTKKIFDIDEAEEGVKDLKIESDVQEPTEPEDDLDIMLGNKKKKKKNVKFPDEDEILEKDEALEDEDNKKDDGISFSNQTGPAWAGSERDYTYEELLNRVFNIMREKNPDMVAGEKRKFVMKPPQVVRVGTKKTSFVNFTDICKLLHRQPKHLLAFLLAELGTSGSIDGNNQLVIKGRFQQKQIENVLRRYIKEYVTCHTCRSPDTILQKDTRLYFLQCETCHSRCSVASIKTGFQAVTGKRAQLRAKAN", "assay": "Inhibition of eIF2beta phosphorylation in human 786-O cells at 6 uM measured after 48 hrs by immunoblot analysis relative to control"}, "[5]": {"assay": "Upregulation of PARP cleavage in human U-937 cells by measuring signal 1 at 5 uM measured after 48 hrs by immunoblot analysis", "assay_type": "functional", "summary_of_the_method": "(§1)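 U937 cells exposed to compound or DMSO for 48 h, then lysed in Laemmli buffer. Lysates were run on 8–16% gradient SDS-PAGE, semi-dry blotted to PVDF and probed for PARP. Detection used IR-fluorescent secondary antibodies. The cleaved/uncleaved PARP signal ratio was obtained by densitometry. Results are representative of two independent experiments.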"}, "[6]": {"assay": "Upregulation of PARP cleavage in human U-937 cells by measuring signal 1 at 10 uM measured after 48 hrs by immunoblot analysis", "assay_type": "functional", "summary_of_the_method": "as §1"}, "[7]": {"target": "Homeodomain-interacting protein kinase 3 (Homo sapiens) (UniProt Q9H422)", "assay": "Inhibition of human recombinant HIPK3 at 2 uM by Eurofins kinase assay relative to control"}, "786-0 [8]": {"system": "786-0", "assay": "Antiproliferative activity against human 786-0 cells assessed as inhibition of cell growth measured after 3 to 4 days by MTT assay", "assay_type": "functional", "settings": "time 3-4 day", "summary_of_the_method": "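786-O or U937 cells grown in RPMI with 2 mM L-glutamine, 1% pen/strep and 10% FCS. Cells were seeded at 5000 per well and left overnight, then switched to 1% FCS medium containing compound or DMSO (max. 0.2% final). Growth ran 3–4 days at 37 °C in 5% CO₂ without medium change, followed by MTT read-out. GI50 is the mean ± SD of at least two independent experiments.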"}, "[9]": {"target": "Signal transducer and activator of transcription 3 (Homo sapiens) (UniProt P40763)", "assay": "Inhibition of STAT3 phosphorylation in human 786-O cells at 10 uM measured after 48 hrs by immunoblot analysis relative to control"}, "[10]": {"target": "Dual specificity protein kinase CLK4 (Homo sapiens) (UniProt Q9HAZ1)", "sequence (Q9HAZ1 whole entry, looked up)": "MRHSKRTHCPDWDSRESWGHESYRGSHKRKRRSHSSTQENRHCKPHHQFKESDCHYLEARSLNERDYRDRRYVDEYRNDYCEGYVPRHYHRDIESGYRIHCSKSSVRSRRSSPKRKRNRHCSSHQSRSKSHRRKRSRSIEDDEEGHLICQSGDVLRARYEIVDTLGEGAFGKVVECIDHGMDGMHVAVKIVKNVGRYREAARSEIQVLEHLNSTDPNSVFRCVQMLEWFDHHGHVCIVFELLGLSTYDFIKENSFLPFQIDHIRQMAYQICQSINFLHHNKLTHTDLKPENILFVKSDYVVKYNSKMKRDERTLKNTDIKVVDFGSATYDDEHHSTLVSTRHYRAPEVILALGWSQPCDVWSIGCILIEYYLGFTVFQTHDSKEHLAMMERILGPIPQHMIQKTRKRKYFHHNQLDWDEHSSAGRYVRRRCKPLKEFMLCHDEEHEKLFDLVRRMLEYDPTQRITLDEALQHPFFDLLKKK", "assay": "Inhibition of human recombinant CLK4 at 2 uM by Eurofins kinase assay relative to control"}, "[11]": {"assay": "Upregulation of PARP cleavage in human U-937 cells by measuring signal 1 at 15 uM measured after 48 hrs by immunoblot analysis", "assay_type": "functional", "summary_of_the_method": "as §1"}, "Homo sapiens": {"organism": "Homo sapiens", "assay": "Inhibition of human recombinant GST tagged CDK1/cyclin B expressed in insect cells at 2 uM by Eurofins kinase assay relative to control"}, "[12]": {"target": "Serine/threonine-protein kinase TBK1 (Homo sapiens) (UniProt Q9UHD2)", "assay": "Inhibition of human TBK1 at 2 uM by Eurofins kinase assay relative to control"}, "[13]": {"assay": "Antiproliferative activity against HEK293 cells assessed as inhibition of cell growth measured after 3 to 4 days by MTT assay", "assay_type": "toxicity, cell-based", "settings": "human, time 3-4 day", "summary_of_the_method": "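HEK293 cells grown in DMEM with 2 mM L-glutamine, 1% pen/strep and 10% FCS. Cells were seeded at 5000 per well, left overnight, then given medium with 1% FCS plus compound or DMSO (max. 0.2% final). They were grown 3–4 days at 37 °C in 5% CO₂ with no medium change, and growth was read by MTT.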"}, "786-0 [14]": {"system": "786-0", "assay": "Antiproliferative activity against human 786-0 cells assessed as inhibition of cell growth at 30 uM measured after 3 to 4 days by MTT assay relative to control", "assay_type": "functional", "settings": "time 3-4 day", "summary_of_the_method": "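786-O cells (RPMI, 10% FCS) seeded at 5000 per well and left overnight. Compound was added at a single 30 µM concentration in 1% FCS medium (DMSO max. 0.2%). Cells grew 3–4 days at 37 °C, 5% CO₂, with no medium change, and were read by MTT. Percent inhibition is the mean of duplicates that differed by ≤10%.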"}, "[15]": {"system": "Mast/stem cell growth factor receptor Kit (Homo sapiens), P10721 [D816H]", "assay": "Inhibition of human recombinant GST/His tagged KIT D816H mutant expressed in insect cells at 2 uM by Eurofins kinase assay relative to control"}, "[16]": {"target": "Aurora kinase B (Homo sapiens) (UniProt Q96GD4)", "assay": "Inhibition of human recombinant AURKB at 2 uM by Eurofins kinase assay relative to control"}, "[17]": {"target": "PAS domain-containing serine/threonine-protein kinase (Homo sapiens) (UniProt Q96RG2)", "assay": "Inhibition of human recombinant PASK at 2 uM by Eurofins kinase assay relative to control"}, "[18]": {"target": "Glycogen synthase kinase-3 beta (Homo sapiens) (UniProt P49841)", "sequence (P49841 whole entry, looked up)": "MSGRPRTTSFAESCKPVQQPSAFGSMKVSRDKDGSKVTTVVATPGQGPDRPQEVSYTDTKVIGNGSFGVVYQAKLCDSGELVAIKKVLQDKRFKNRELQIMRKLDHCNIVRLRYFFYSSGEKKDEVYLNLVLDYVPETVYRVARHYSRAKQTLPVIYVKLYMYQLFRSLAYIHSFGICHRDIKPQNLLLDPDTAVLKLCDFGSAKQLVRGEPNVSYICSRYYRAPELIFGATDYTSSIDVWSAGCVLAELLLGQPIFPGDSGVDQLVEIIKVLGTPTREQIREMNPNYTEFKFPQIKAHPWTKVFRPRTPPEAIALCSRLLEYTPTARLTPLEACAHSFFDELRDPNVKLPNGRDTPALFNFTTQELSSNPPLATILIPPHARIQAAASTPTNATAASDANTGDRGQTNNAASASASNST", "assay": "Inhibition of human recombinant GSK3B at 2 uM by Eurofins kinase assay relative to control"}, "[19]": {"target": "Homeodomain-interacting protein kinase 2 (Homo sapiens) (UniProt Q9H2X6)", "sequence (Q9H2X6 whole entry, looked up)": "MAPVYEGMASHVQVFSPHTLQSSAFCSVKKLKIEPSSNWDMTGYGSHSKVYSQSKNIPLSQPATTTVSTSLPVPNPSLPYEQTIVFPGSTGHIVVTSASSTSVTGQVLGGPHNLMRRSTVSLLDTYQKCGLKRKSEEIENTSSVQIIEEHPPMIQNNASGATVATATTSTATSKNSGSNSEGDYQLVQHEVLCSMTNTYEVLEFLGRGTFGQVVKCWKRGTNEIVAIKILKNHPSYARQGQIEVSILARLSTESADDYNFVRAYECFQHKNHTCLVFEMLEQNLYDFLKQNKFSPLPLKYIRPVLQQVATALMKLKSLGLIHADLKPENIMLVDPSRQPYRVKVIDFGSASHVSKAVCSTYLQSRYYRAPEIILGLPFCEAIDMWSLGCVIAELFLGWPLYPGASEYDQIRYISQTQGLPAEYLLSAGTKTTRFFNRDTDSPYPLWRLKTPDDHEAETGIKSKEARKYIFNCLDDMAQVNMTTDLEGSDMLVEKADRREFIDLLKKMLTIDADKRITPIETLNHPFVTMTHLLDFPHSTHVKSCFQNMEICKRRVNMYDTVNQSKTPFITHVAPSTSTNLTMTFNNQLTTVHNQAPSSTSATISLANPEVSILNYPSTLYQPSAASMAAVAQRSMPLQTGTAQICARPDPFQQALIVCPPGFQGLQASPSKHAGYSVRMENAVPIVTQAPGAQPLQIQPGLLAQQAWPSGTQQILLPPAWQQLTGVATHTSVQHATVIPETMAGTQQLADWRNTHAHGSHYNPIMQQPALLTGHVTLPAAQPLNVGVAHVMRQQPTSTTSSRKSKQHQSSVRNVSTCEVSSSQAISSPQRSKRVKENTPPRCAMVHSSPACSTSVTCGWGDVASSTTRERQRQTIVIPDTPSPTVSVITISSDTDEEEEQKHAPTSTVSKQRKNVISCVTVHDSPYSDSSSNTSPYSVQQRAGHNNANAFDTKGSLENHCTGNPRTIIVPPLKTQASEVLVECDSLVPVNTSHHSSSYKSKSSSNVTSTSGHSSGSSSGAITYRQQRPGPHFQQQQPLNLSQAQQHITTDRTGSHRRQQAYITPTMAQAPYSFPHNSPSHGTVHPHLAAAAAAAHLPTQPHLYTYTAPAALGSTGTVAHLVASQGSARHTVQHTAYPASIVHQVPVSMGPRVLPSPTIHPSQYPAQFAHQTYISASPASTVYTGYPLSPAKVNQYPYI", "assay": "Inhibition of human recombinant HIPK2 at 2 uM by Eurofins kinase assay relative to control"}, "[20]": {"target": "Mitogen-activated protein kinase 12 (Homo sapiens) (UniProt P53778)", "assay": "Inhibition of human recombinant MAPK12 at 2 uM by Eurofins kinase assay relative to control"}, "[21]": {"target": "Mitogen-activated protein kinase 1 (Homo sapiens) (UniProt P28482)", "assay": "Inhibition of human MAPK1 at 2 uM by Eurofins kinase assay relative to control"}, "[22]": {"assay": "Upregulation of PARP cleavage in human U-937 cells by measuring signal 1 at 30 uM measured after 48 hrs by immunoblot analysis", "assay_type": "functional", "summary_of_the_method": "as §1"}, "[23]": {"target": "Signal transducer and activator of transcription 3 (Homo sapiens) (UniProt P40763)", "assay": "Inhibition of STAT3 phosphorylation in human 786-O cells at 8 uM measured after 48 hrs by immunoblot analysis relative to control"}, "[24]": {"target": "Mitogen-activated protein kinase 8 (Homo sapiens) (UniProt P45983)", "sequence (P45983 whole entry)": "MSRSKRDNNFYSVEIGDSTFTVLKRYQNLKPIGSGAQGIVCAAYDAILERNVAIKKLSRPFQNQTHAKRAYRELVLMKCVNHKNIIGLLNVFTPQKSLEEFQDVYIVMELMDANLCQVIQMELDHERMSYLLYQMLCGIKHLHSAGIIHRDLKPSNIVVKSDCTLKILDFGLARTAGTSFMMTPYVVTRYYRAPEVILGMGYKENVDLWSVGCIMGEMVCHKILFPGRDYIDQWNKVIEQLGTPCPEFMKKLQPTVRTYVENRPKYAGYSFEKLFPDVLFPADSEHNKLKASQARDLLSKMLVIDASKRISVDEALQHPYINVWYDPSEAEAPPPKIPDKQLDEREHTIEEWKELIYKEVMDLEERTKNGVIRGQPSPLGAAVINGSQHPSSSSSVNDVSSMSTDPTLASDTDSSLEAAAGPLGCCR", "assay": "Inhibition of human recombinant MAPK8 at 2 uM by Eurofins kinase assay relative to control"}, "[25]": {"target": "CDC7/DBF4 (Cell division cycle 7-related protein kinase/Activator of S phase kinase) (Homo sapiens) (UniProt Q9UBU7+O00311)", "sequence (O00311 whole entry, looked up)": "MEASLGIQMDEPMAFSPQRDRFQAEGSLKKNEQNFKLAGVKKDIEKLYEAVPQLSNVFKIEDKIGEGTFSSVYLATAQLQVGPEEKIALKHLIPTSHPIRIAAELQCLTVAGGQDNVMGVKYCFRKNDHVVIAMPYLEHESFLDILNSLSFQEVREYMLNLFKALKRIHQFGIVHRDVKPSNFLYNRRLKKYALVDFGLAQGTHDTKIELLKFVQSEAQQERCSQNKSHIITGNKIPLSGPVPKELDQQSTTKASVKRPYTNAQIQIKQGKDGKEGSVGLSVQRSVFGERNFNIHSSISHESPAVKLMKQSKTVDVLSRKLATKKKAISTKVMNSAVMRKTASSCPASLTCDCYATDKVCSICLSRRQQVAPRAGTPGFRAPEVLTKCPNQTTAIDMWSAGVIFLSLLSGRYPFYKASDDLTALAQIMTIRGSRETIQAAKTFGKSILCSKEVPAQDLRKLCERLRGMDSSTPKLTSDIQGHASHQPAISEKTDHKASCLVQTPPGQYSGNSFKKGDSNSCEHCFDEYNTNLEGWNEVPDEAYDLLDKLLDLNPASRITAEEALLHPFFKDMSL", "sequence (Q9UBU7 whole entry, looked up)": "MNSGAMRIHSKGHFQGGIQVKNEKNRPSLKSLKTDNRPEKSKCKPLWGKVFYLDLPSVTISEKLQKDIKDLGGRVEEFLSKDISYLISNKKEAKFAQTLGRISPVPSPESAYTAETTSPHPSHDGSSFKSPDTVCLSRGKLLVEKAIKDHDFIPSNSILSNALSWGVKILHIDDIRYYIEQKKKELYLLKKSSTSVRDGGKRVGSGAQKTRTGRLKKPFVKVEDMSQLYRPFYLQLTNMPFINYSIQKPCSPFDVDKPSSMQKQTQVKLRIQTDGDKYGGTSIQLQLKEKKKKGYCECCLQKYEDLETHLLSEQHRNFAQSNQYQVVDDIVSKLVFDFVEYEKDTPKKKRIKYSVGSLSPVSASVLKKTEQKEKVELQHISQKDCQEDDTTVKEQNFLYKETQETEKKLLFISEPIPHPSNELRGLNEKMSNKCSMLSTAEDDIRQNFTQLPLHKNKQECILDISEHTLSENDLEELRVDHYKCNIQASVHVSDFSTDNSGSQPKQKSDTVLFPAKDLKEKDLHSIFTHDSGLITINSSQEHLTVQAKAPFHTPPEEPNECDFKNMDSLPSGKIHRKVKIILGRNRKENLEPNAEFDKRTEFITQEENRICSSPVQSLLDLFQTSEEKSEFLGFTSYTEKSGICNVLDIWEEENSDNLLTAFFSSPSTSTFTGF", "assay": "Inhibition of human recombinant GST tagged CDC7/DBF4 expressed in Baculovirus expression system at 2 uM by Eurofins kinase assay relative to control"}, "[26]": {"target": "Serine/threonine-protein kinase D1 (Homo sapiens) (UniProt Q15139)", "assay": "Inhibition of human recombinant PRKD1 at 2 uM by Eurofins kinase assay relative to control"}, "[27]": {"target": "Eukaryotic translation initiation factor 2 subunit 2 (Homo sapiens) (UniProt P20042)", "assay": "Inhibition of eIF2beta phosphorylation in human 786-O cells at 8 uM measured after 48 hrs by immunoblot analysis relative to control"}}}
{"smiles": "Clc1ccc(N2CCN(c3ncnc4sc5c(c34)CCNC5)CC2)cc1.O=C(O)C(F)(F)F", "values": [{"measurement": "inhibition", "setting": "[1]", "result": 2, "unit": "%"}, {"measurement": "inhibition", "setting": "[2]", "result": 64, "unit": "%"}, {"measurement": "inhibition", "setting": "[3]", "result": 5, "unit": "%"}, {"measurement": "inhibition", "setting": "[4]", "result": 0, "unit": "%"}, {"measurement": "Activity", "setting": "[5]", "result": 72, "unit": "%"}, {"measurement": "Activity", "setting": "[6]", "result": 89, "unit": "%"}, {"measurement": "inhibition", "setting": "[7]", "result": 9, "unit": "%"}, {"measurement": "GI50", "setting": "786-0 [8]", "result": 7.3, "unit": "µM"}, {"measurement": "inhibition", "setting": "[9]", "result": 97, "unit": "%"}, {"measurement": "inhibition", "setting": "[10]", "result": 11, "unit": "%"}, {"measurement": "Activity", "setting": "[11]", "result": 96, "unit": "%"}, {"measurement": "inhibition", "setting": "Homo sapiens", "result": 4, "unit": "%"}, {"measurement": "inhibition", "setting": "[12]", "result": 4, "unit": "%"}, {"measurement": "GI50", "setting": "[13]", "result": 30, "unit": "µM"}, {"measurement": "inhibition at 30 µM", "setting": "786-0 [14]", "result": 102, "unit": "%"}, {"measurement": "inhibition", "setting": "[15]", "result": 4, "unit": "%"}, {"measurement": "inhibition", "setting": "[16]", "result": 4, "unit": "%"}, {"measurement": "inhibition", "setting": "[17]", "result": 0, "unit": "%"}, {"measurement": "inhibition", "setting": "[18]", "result": 0, "unit": "%"}, {"measurement": "inhibition", "setting": "[19]", "result": 15, "unit": "%"}, {"measurement": "inhibition", "setting": "[20]", "result": 5, "unit": "%"}, {"measurement": "inhibition", "setting": "[21]", "result": 2, "unit": "%"}, {"measurement": "Activity", "setting": "[22]", "result": 98, "unit": "%"}, {"measurement": "inhibition", "setting": "[23]", "result": 80, "unit": "%"}, {"measurement": "inhibition", "setting": "[24]", "result": 18, "unit": "%"}, {"measurement": "inhibition", "setting": "[25]", "result": 0, "unit": "%"}, {"measurement": "inhibition", "setting": "[26]", "result": 10, "unit": "%"}, {"measurement": "inhibition", "setting": "[27]", "result": 32, "unit": "%"}]}
